Reference: ChEMBL document CHEMBL1123067, “Evaluation of the brain-specific delivery of radioiodinated (iodophenyl)alkyl-substituted amines coupled to a dihydropyridine carrier” (J Med Chem, 1985)

Experiments:
Format in all cases: ADME, organism-based
Rattus norvegicus [1] = experiment: Distribution of radioactivity in lung tissues of Sprague-Dawley rats after 30 min injecton by intravenously; 0.6-0.66; details: in vivo, iv, 0.5 h
Rattus norvegicus [2] = experiment: Distribution of radioactivity in blood tissues of Sprague-Dawley rats after 15 min injecton by intravenously; 0.95-1.06; details: in vivo, iv, 0.25 h
In short: (§1)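 Female Sprague-Dawley rats, 10–12 weeks old (170–200 g), fed ad libitum. The ¹²⁵I-labelled agent was dissolved in minimal Me2SO, diluted with saline to a final 20% Me2SO, filtered (0.22 μm), and injected into a lateral tail vein under ether anaesthesia. Tissues were counted against samples of the injected solution and expressed as % injected dose/g (mean, range). Brain/blood ratio is from the means.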

Rattus norvegicus [3] = experiment: Distribution of radioactivity in brain tissues of Sprague-Dawley rats after 5 min injecton by intravenously; 0.35-0.72; details: in vivo, iv; in short: as §1
Rattus norvegicus [4] = experiment: Distribution of radioactivity in lung tissues of Sprague-Dawley rats after 5 min injecton by intravenously; 0.54-1.07; details: in vivo, iv
Rattus norvegicus [5] = experiment: Distribution of radioactivity in kidney tissues of Sprague-Dawley rats after 60 min injecton by intravenously; 0.99-1.24; details: in vivo, iv, 1 h
Rattus norvegicus [6] = experiment: Distribution of radioactivity in liver tissues of Sprague-Dawley rats after 5 min injecton by intravenously; 0.73-1.45; details: in vivo, iv
Rattus norvegicus [7] = experiment: Distribution of radioactivity in brain tissues of Sprague-Dawley rats after 30 min injecton by intravenously; 0.18-0.36; details: in vivo, iv, 0.5 h; in short: as §1
Rattus norvegicus [8] = experiment: Distribution of radioactivity in brain tissues of Sprague-Dawley rats after 15 min injecton by intravenously; 0.34-0.5; details: in vivo, iv, 0.25 h; in short: as §1
Rattus norvegicus [9] = experiment: Distribution of radioactivity in lung tissues of Sprague-Dawley rats after 15 min injecton by intravenously; 0.77-0.86; details: in vivo, iv, 0.25 h
Rattus norvegicus [10] = experiment: Distribution of radioactivity in kidney tissues of Sprague-Dawley rats after 15 min injecton by intravenously; 1.59-2.03; details: in vivo, iv, 0.25 h
Rattus norvegicus [11] = experiment: Distribution of radioactivity in liver tissues of Sprague-Dawley rats after 60 min injecton by intravenously; 1.36-1.74; details: in vivo, iv, 1 h
Rattus norvegicus [12] = experiment: Distribution of radioactivity in heart tissues of Sprague-Dawley rats after 30 min injecton by intravenously; 0.36-0.42; details: in vivo, iv, 0.5 h; in short: as §1
Rattus norvegicus [13] = experiment: Distribution of radioactivity in lung tissues of Sprague-Dawley rats after 60 min injecton by intravenously; 0.36-0.44; details: in vivo, iv, 1 h
Rattus norvegicus [14] = experiment: Distribution of radioactivity in blood tissues of Sprague-Dawley rats after 30 min injecton by intravenously; 0.69-0.84; details: in vivo, iv, 0.5 h; in short: as §1
Rattus norvegicus [15] = experiment: Distribution of radioactivity in liver tissues of Sprague-Dawley rats after 30 min injecton by intravenously; 1.57-1.66; details: in vivo, iv, 0.5 h
Rattus norvegicus [16] = experiment: Distribution of radioactivity in liver tissues of Sprague-Dawley rats after 15 min injecton by intravenously; 1.37-1.74; details: in vivo, iv, 0.25 h
Rattus norvegicus [17] = experiment: Distribution of radioactivity in heart tissues of Sprague-Dawley rats after 5 min injecton by intravenously; 0.39-0.74; details: in vivo, iv
Rattus norvegicus [18] = experiment: Distribution of radioactivity in heart tissues of Sprague-Dawley rats after 15 min injecton by intravenously; 0.52-0.62; details: in vivo, iv, 0.25 h; in short: as §1
Rattus norvegicus [19] = experiment: Distribution of radioactivity in kidney tissues of Sprague-Dawley rats after 30 min injecton by intravenously; 1.67-2.11; details: in vivo, iv, 0.5 h
Rattus norvegicus [20] = experiment: Distribution of radioactivity in blood tissues of Sprague-Dawley rats after 5 min injecton by intravenously; 0.58-1.17; details: in vivo, iv; in short: as §1
Rattus norvegicus [21] = experiment: Distribution of radioactivity in heart tissues of Sprague-Dawley rats after 60 min injecton by intravenously; 0.22-0.29; details: in vivo, iv, 1 h
Rattus norvegicus [22] = experiment: Distribution of radioactivity in brain tissues of Sprague-Dawley rats after 60 min injecton by intravenously; 0.05-0.06; details: in vivo, iv, 1 h; in short: as §1
Rattus norvegicus [23] = experiment: Distribution of radioactivity in blood tissues of Sprague-Dawley rats after 60 min injecton by intravenously; 0.49-0.58; details: in vivo, iv, 1 h; in short: as §1
Rattus norvegicus [24] = experiment: Distribution of radioactivity in kidney tissues of Sprague-Dawley rats after 5 min injecton by intravenously; 0.62-1.13; details: in vivo, iv
Rattus norvegicus [25] = experiment: Distribution of radioactivity in blood tissues of Sprague-Dawley rats after 60 min injecton by intravenously; 0.25-0.32; details: in vivo, iv, 1 h; in short: as §1
Rattus norvegicus [26] = experiment: Distribution of radioactivity in liver tissues of Sprague-Dawley rats after 15 min injecton by intravenously; 4.01-4.81; details: in vivo, iv, 0.25 h
Rattus norvegicus [27] = experiment: Distribution of radioactivity in lung tissues of Sprague-Dawley rats after 5 min injecton by intravenously; 0.47-0.56; details: in vivo, iv
Rattus norvegicus [28] = experiment: Distribution of radioactivity in kidney tissues of Sprague-Dawley rats after 60 min injecton by intravenously; 0.48-0.72; details: in vivo, iv, 1 h
Rattus norvegicus [29] = experiment: Distribution of radioactivity in heart tissues of Sprague-Dawley rats after 60 min injecton by intravenously; 0.19-0.23; details: in vivo, iv, 1 h
Rattus norvegicus [30] = experiment: Distribution of radioactivity in kidney tissues of Sprague-Dawley rats after 15 min injecton by intravenously; 1.12-2.04; details: in vivo, iv, 0.25 h
Rattus norvegicus [31] = experiment: Distribution of radioactivity in liver tissues of Sprague-Dawley rats after 5 min injecton by intravenously; 6.76-10.44; details: in vivo, iv
Rattus norvegicus [32] = experiment: Distribution of radioactivity in heart tissues of Sprague-Dawley rats after 15 min injecton by intravenously; 0.24-0.28; details: in vivo, iv, 0.25 h; in short: as §1
Rattus norvegicus [33] = experiment: Distribution of radioactivity in brain tissues of Sprague-Dawley rats after 5 min injecton by intravenously; 0.02-0.03; details: in vivo, iv; in short: as §1
Rattus norvegicus [34] = experiment: Distribution of radioactivity in liver tissues of Sprague-Dawley rats after 60 min injecton by intravenously; 0.75-1.14; details: in vivo, iv, 1 h
Rattus norvegicus [35] = experiment: Distribution of radioactivity in brain tissues of Sprague-Dawley rats after 15 min injecton by intravenously; 0.03-0.03; details: in vivo, iv, 0.25 h; in short: as §1
Rattus norvegicus [36] = experiment: Distribution of radioactivity in brain tissues of Sprague-Dawley rats after 60 min injecton by intravenously; 0.02-0.03; details: in vivo, iv, 1 h; in short: as §1
Rattus norvegicus [37] = experiment: Distribution of radioactivity in lung tissues of Sprague-Dawley rats after 15 min injecton by intravenously; 0.4-0.54; details: in vivo, iv, 0.25 h
Rattus norvegicus [38] = experiment: Distribution of radioactivity in lung tissues of Sprague-Dawley rats after 60 min injecton by intravenously; 0.3-0.36; details: in vivo, iv, 1 h
Rattus norvegicus [39] = experiment: Distribution of radioactivity in kidney tissues of Sprague-Dawley rats after 5 min injecton by intravenously; 13.02-19.07; details: in vivo, iv
Rattus norvegicus [40] = experiment: Distribution of radioactivity in heart tissues of Sprague-Dawley rats after 5 min injecton by intravenously; 0.24-0.29; details: in vivo, iv
Rattus norvegicus [41] = experiment: Distribution of radioactivity in blood tissues of Sprague-Dawley rats after 15 min injecton by intravenously; 0.35-0.37; details: in vivo, iv, 0.25 h; in short: as §1
Rattus norvegicus [42] = experiment: Distribution of radioactivity in blood tissues of Sprague-Dawley rats after 5 min injecton by intravenously; 0.34-0.48; details: in vivo, iv; in short: as §1

SMILES: Nc1ccc([125I])cc1
- Distribution (Rattus norvegicus [1]): 0.62%
- Distribution (Rattus norvegicus [2]): 0.99%
- Distribution (Rattus norvegicus [3]): 0.58%
- Distribution (Rattus norvegicus [4]): 0.86%
- Distribution (Rattus norvegicus [5]): 1.12%
- Distribution (Rattus norvegicus [6]): 1.16%
- Distribution (Rattus norvegicus [7]): 0.27%
- Distribution (Rattus norvegicus [8]): 0.43%
- Distribution (Rattus norvegicus [9]): 0.81%
- Distribution (Rattus norvegicus [10]): 1.81%
- Distribution (Rattus norvegicus [11]): 1.6%
- Distribution (Rattus norvegicus [12]): 0.39%
- Distribution (Rattus norvegicus [13]): 0.39%
- Distribution (Rattus norvegicus [14]): 0.77%
- Distribution (Rattus norvegicus [15]): 1.6%
- Distribution (Rattus norvegicus [16]): 1.57%
- Distribution (Rattus norvegicus [17]): 0.63%
- Distribution (Rattus norvegicus [18]): 0.57%
- Distribution (Rattus norvegicus [19]): 1.8%
- Distribution (Rattus norvegicus [20]): 0.94%
- Distribution (Rattus norvegicus [21]): 0.24%
- Distribution (Rattus norvegicus [22]): 0.06%
- Distribution (Rattus norvegicus [23]): 0.54%
- Distribution (Rattus norvegicus [24]): 0.97%

SMILES: C[n+]1cccc(C(=O)NCCc2ccc([125I])cc2)c1
- Distribution (Rattus norvegicus [25]): 0.27%
- Distribution (Rattus norvegicus [26]): 4.33%
- Distribution (Rattus norvegicus [27]): 0.47%
- Distribution (Rattus norvegicus [28]): 0.56%
- Distribution (Rattus norvegicus [29]): 0.2%
- Distribution (Rattus norvegicus [30]): 1.46%
- Distribution (Rattus norvegicus [31]): 8.03%
- Distribution (Rattus norvegicus [32]): 0.26%
- Distribution (Rattus norvegicus [33]): 0.03%
- Distribution (Rattus norvegicus [34]): 0.93%
- Distribution (Rattus norvegicus [35]): 0.03%
- Distribution (Rattus norvegicus [36]): 0.02%
- Distribution (Rattus norvegicus [37]): 0.47%
- Distribution (Rattus norvegicus [38]): 0.32%
- Distribution (Rattus norvegicus [39]): 16.46%
- Distribution (Rattus norvegicus [40]): 0.25%
- Distribution (Rattus norvegicus [41]): 0.36%
- Distribution (Rattus norvegicus [42]): 0.39%
